# Shown are actives, neighbours in structure and some others; about 3.5% of the full set was active somewhere.
# Wnt act: Wnt/beta-catenin pathway activation. activation, % at 9.35 µM. Wnt/beta-catenin reporter cell assay, activator, plate reader. 300,000 tested, 1.2% active; in the data active = activation above about 30%, passing the limit was not always enough; inconclusive = no clear call, values can overlap the other calls;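 note: 0% = neutral control wells and 100% = positive control wells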
# MITF act: MITF TRPM1 promoter activation in melanoma cells | SK-MEL-5 TRPM1-promoter luciferase, 24 h; % of positive control, neutral wells = 0 | activation, % at 12.5 µM | 300,000 tested, 0.75% active | AID 588334;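 active = mean activation of at least 80% with every replicate also reaching 80%; inconclusive = mean reaches 80% but some replicate falls short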;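 note: 0% = neutral control wells and 100% = parthenolide positive control wells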
# Cneo AK release: Cryptococcus neoformans lysis via adenylate kinase release; C. neoformans lysis, adenylate kinase release luminescence, 4 h; normalised: neutral wells 0, clomiphene wells 100; lysis activity, % at 15 µM; 360,000 tested, 0.2% active; AID 651654;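 active = mean lysis activity across replicates of at least 80%, whatever share of replicates individually reach that level; inactive = mean lysis activity below 80%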
#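 read-out = cell lysis signal | test system = log-phase Cryptococcus neoformans yeast cells | input = cells at 5 × 10^6 per mL | medium = fresh YPD growth medium | signal = luminescent adenylate kinase detection reagent | timing = 4 h at 37 °C static, read 1 h later | dosing = single dose | controls = Clomiphene as positive lysis control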
# esBAF inh: SWI/SNF esBAF complex inhibition; mouse ES cells, Bmi1-luciferase knock-in reporter, 24 h; 100% = twice the neutral-well signal; reporter increase, % at 12.5 µM; 350,000 tested, 2% active; in the data active = activation above about 40%; inconclusive = no clear call, values can overlap the other calls;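 note: 0% = median of the plate's neutral control wells and 100% = double that signal; a rise in the Bmi1 reporter signal indicates esBAF inhibition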
# ERAP1 inh: blocks human ERAP1 aminopeptidase activity | Q9NZ08 | recombinant ERAP1, Leu-AMC fluorescence, 60 min | inhibition, % at 10.7 µM | 340,000 tested, 0.15% active | AID 652197;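 active = mean replicate inhibition of at least 30%, or all replicates individually reaching that 30% level; inactive = mean below 30% and not every replicate reaching it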;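 note: 0% = neutral control wells and 100% = L-leucinethiol positive control wells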
# Target sequence (Q9NZ08 whole entry, looked up): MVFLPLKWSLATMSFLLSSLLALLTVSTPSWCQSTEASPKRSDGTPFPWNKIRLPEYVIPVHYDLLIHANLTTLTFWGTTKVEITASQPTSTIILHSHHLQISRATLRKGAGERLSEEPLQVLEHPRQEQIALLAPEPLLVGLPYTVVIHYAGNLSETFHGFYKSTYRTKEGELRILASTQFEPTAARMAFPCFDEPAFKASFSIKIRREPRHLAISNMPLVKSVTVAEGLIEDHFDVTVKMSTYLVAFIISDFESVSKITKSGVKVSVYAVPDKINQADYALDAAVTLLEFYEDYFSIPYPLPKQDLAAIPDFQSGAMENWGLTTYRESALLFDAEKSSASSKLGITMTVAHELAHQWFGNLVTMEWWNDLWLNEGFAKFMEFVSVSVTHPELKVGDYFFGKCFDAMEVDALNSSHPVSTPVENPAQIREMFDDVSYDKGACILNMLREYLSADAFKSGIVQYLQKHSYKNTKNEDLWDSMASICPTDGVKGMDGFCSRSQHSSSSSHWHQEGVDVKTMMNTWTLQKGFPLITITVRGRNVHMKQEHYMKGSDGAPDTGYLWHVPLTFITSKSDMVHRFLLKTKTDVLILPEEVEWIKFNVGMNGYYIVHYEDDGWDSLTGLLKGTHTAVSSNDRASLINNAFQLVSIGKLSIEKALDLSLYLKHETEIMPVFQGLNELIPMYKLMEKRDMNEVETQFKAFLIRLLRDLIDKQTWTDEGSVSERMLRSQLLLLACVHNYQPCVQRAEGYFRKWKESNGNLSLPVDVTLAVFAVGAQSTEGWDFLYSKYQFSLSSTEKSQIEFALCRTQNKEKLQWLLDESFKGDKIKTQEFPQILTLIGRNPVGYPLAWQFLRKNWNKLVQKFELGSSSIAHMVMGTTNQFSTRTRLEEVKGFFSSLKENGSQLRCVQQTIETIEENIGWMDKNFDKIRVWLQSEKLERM
# Env fusion inh: HIV envelope-mediated fusion inhibition; HeLa-JRFL Env/CEM21 cell fusion, luciferase; inhibition, % at 12.3 µM; 360,000 tested, 1.1% active; AID 651610;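 active = mean replicate inhibition score of at least 50 and every replicate individually at or above 50; inconclusive = only one of the two criteria met; inactive = mean below 50 and not all replicates reaching 50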;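 note: 0% = plate neutral controls and 100% = maraviroc near 300 nM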
# An asterisk follows results filed as active; i = inactive; ? = inconclusive; · = not tested or not shown; [ ] = another dose, or the depositor's remark.
SMILES,Wnt act,MITF act,Cneo AK release,esBAF inh,ERAP1 inh,Env fusion inh
C[C@@H]1CN([C@@H](C)CO)C(=O)c2cc(C#Cc3cccc(F)c3)cnc2O[C@H]1CN(C)CC1CCCC1,·,·,4,-7,0,1[16.7 µM]
COc1ccc(Nc2ncc(C(=O)N3CCN(c4ccc(F)cc4)CC3)c3ccccc23)cc1,-5,-6,-3,6,·,93*
O=C(C[C@@H]1CC[C@H]2[C@@H](COC[C@H](O)CN2Cc2ccncc2)O1)NCc1ccncc1,·,·,-2,-9,-1,·
C[C@@H]1CN([C@@H](C)CO)C(=O)c2cc(C#Cc3cccnc3)cnc2O[C@@H]1CN(C)C(=O)CC1CC1,·,·,-1,-16,-2,-5[16.7 µM]
Cc1ccc(NC(=O)Cn2c(O)c(N=NC(=O)c3cc4ccccc4cc3O)c3ccccc32)cc1,1,-40,-1,·,·,33
COc1ccc(NC(=O)Nc2ccc3c(c2)C(=O)N([C@H](C)CO)C[C@H](C)[C@@H](CN(C)C(=O)c2ccccc2)OCCCC[C@H](C)O3)cc1,·,·,1,0,-2,-50[16.7 µM]
Cc1ccc(Nc2nc(-c3ccc(F)cc3)cs2)nc1,5,·,-2,76*,3,-174
CCc1ccc2[nH]c(=O)c(C(c3nnnn3Cc3ccccc3)N3CCOCC3)cc2c1 (centres undefined),·,-8,-2,10,·,9
Cc1cnc(NC(=O)CCCNC(=O)c2ccc(Cl)cc2)s1,52*,38,-1,42*,2,-34
O=C(NC(=S)NC12CC3CC(CC(C3)C1)C2)c1ccc(F)cc1,-7,·,11,58*,3,-24
c1ccc(-c2nc3ccccc3[nH]2)cc1,61*,86*,-6,72*,-1,-23
Clc1cc(Cl)cc(Nc2ncnc(-n3cccc3)n2)c1,1,·,0,·,2,-3
COc1ccc2[nH]c(=O)c(CN(Cc3nnnn3Cc3ccccc3)CC3CCCO3)cc2c1 (centres undefined),16,2,1,-4,·,112*
CN(C)C(=O)C[C@H]1C[C@@H]2c3cc(NC(=O)NC4CCCC4)ccc3O[C@@H]2[C@H](CO)O1,·,·,3,-3,-4,-5[16.7 µM]
COc1ccc(-c2cc(C(=O)Nc3cc(C)ccc3O)no2)cc1,-6,41,-4,22,-3,-6
COc1cc(CO)ccc1OCc1ccc(Cl)nc1,36*,·,-1,57*,·,-33
O=C([C@@H]1[C@@H](CO)[C@@H]2Cn3c(cccc3=O)[C@@H]2N1CCC(F)(F)F)N1CCCCC1,·,·,102*,-14,-2,·
CCOc1ccc2nc3sc(C(=O)N4CCN(C)CC4)c(N)c3cc2c1,5,77,-6,31,·,-59
O=C(O)c1cc(-c2ccc(/C=C3/SC(=S)N(Cc4ccccc4)C3=O)o2)ccc1Cl,-1,2,22,54*,-55,9
O=C(Cn1cnc2ccccc2c1=O)c1ccccc1,·,·,0,29,·,-26
CC(=O)c1sc(N/N=C\c2ccc(N(C)C)cc2)nc1C,25,·,1,27,2,-457
COc1ccccc1-c1noc(-c2cccs2)n1,23,121*,-3,55*,5,·
CCc1ccc(C(=O)Nc2cc(C)ccc2F)s1,11,17,8,66*,-2,-12
c1cnc2ccc(C(c3nnnn3C3CCCCC3)N3CCN(C4CCCCC4)CC3)cc2c1 (centres undefined),-8,·,-1,-16,·,-33
Oc1ccccc1-c1cc(-c2ccco2)[nH]n1,·,44,-6,62*,·,-181
SMILES,Wnt act,MITF act,Cneo AK release,esBAF inh,ERAP1 inh,Env fusion inh
CC[N+]1(CC(O)COC2CC(C)CC(C)(C)C2)CCOCC1 (centres undefined),12,8,6,6,108*,-105
Cc1ccc(C2NC(=O)c3c(sc(C)c3C)N2)c(O)c1 (centres undefined),8,25,·,98*,·,-96
Cc1ccc(C(=O)/C=C/c2ccccc2[N+](=O)[O-])cc1,50*,44,·,·,-1,-11
Cc1cc(Cl)c2oc(C(=O)N(C)C3CCOC3)c(C)c2c1 (centres undefined),27,69,0,42*,2,-35
COc1ccc2nc(SCc3cccc(C)c3)nc(C)c2c1,48*,71,·,·,·,-113
COc1ccccc1C(=O)Nc1sc2c(c1C(N)=O)CCCC2,1,29,1,29,4,-78
C[C@@H]1CN([C@H](C)CO)C(=O)c2cc(NC(=O)Cn3cnnn3)ccc2O[C@@H]1CN(C)Cc1ccncc1,·,·,0,-1,-4,·
CSc1ccc(C(=O)/C=C/c2ccc(N)cc2)cc1,67*,64,·,66*,·,-18
CO[C@@H]1CN(C)C(=O)c2ccc(NS(=O)(=O)c3cccc(F)c3)cc2OC[C@H](C)N(Cc2cc(F)ccc2F)C[C@H]1C,·,·,-3,0,-2,·
CC1Sc2ccc(C(=O)Nc3ccccc3OC(F)F)cc2NC1=O (centres undefined),35*,62,·,·,-4,-21
Cc1csc(N/N=C/c2ccc([N+](=O)[O-])cc2)n1,12,·,-4,53*,-1,-96
CCC(=O)Nc1ccc2c(c1)C(=O)N(C)C[C@H](OC)[C@H](C)CN(CC1CCOCC1)[C@H](C)CO2,·,·,2,-2,·,18[16.7 µM]
C[C@@H]1CN([C@@H](C)CO)C(=O)c2cc(NS(=O)(=O)c3cccs3)ccc2O[C@@H](C)CCCCO[C@@H]1CN(C)S(=O)(=O)c1ccccc1,·,·,-1,14,1,-21[16.7 µM]
C[C@@H]1CCCCO[C@H](CN(C)CC2CCCCC2)[C@H](C)CN([C@H](C)CO)C(=O)c2cc(NS(=O)(=O)c3cn(C)cn3)ccc2O1,·,·,1,-2,-1,-6[16.7 µM]
CCC(=O)NC[C@H]1N[C@H](CO)[C@@H]1c1ccc(C2=CCCC2)cc1,·,·,-1,-3,·,·
COc1cccc(C(=O)Nc2ccc3c(c2)OC[C@@H](C)N(CC2CC2)C[C@@H](C)[C@@H](OC)CN(C)C3=O)c1,·,·,-3,-1,0,·
C[C@H](CO)N1C[C@H](C)[C@@H](CN(C)S(C)(=O)=O)Oc2ccc(NC(=O)Cc3ccccc3)cc2CC1=O,·,·,7,-3,1,3[16.7 µM]
COCCn1c(SCC(=O)Nc2ccccc2OC)nc2c([nH]c3ccccc32)c1=O,-1,-23,2,-3,-1,92*
COc1cccc(CNC(=O)C[C@@H]2CC[C@@H](NC(=O)C3CCOCC3)[C@H](CO)O2)c1,·,·,-1,-5,-2,-5[16.7 µM]
O=C(Nc1cccc(F)c1)c1ccc(-c2ccccc2Cl)o1,·,60,4,75*,·,·
COc1ccc(OCc2cnc(Cl)s2)cc1,2,40,3,29,·,·
Cn1c(=O)c(C(=O)NCc2ccccc2)c(O)c2ccccc21,2,·,-2,45*,-3,-21
O=C(/C=C/Nc1cccc([N+](=O)[O-])c1)c1cccs1,·,·,-5,73*,·,-152
CO[C@@H]1CN(C)C(=O)c2ccc(NC(C)=O)cc2OC[C@H](C)N(Cc2ccccc2C(=O)O)C[C@H]1C,·,·,1,0,-1,·
Cc1cccn2c(=O)c3cc(C(=O)NCc4cccnc4)c(=N)n(CC4CCCO4)c3nc12 (centres undefined),1,·,-1,-5,86*,-14
C[C@@H]1CCCCO[C@H](CN(C)S(=O)(=O)c2ccc(F)cc2)[C@H](C)CN([C@@H](C)CO)C(=O)c2cc(NC(=O)Nc3ccc4c(c3)OCO4)ccc2O1,·,·,-10,3,-1,3[16.7 µM]

# Compound activity as filed in PubChem BioAssay.
